Counter-ions that a name gives are not always drawn.
Assays:
chymotrypsin = chymotrypsin (Bos taurus, UniProt P00766); assay: Enzymatic selectivity assay against chymotrypsin; type: biochemical
Summary of the method: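 Bovine chymotrypsin (5 nM final) was preincubated for 10 min with serial dilutions of test compound in phosphate-buffered saline, pH 7.4. The reaction was started with N-succinyl-AAPF-AMC (10 μM final). Fluorescence (ex 380 nm/em 460 nm) was read every 1 min for 10 min. Reaction rates relative to DMSO controls gave the inhibition profiles.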

SARS-CoV-2 3CL^pro = SARS-CoV-2 3CL^pro (Severe acute respiratory syndrome coronavirus 2, UniProt P0DTD1); type: biochemical

Structure (SMILES)	IC50 (chymotrypsin) [µM]	inhibitory activity with the addition of 4 mM DTT (SARS-CoV-2 3CL^pro)
C/N=c1\nc(-c2ccccc2)n(-c2ccccc2)s1 [6a, N-methyl-2,3-diphenyl-1,2,4-thiadiazol-5(2H)-imine hydrobromide salt]	> 100	lost their inhibitory activity
C/N=c1\nc(-c2ccc(F)cc2)n(-c2ccccc2)s1 [6g, 3-(4-fluorophenyl)-N-methyl-2-phenyl-1,2,4-thiadiazol-5(2H)-imine hydrobromide salt]	> 100	lost their inhibitory activity

Reference: publication PMC9847367 (European Journal of Medicinal Chemistry, 2023)
